Calb FLC: C. albicans growth modulation with fluconazole | growth inhibition, % (test concentration not listed) | actives 0.57% (n = 300,000) | C. albicans CaCi-2 (fluconazole-resistant clinical isolate) + fluconazole, Alamar Blue growth, 48 h;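 active = growth inhibition above about 58% in most replicates, limit read from the data, passing the limit was not always enough; inconclusive = exactly half the replicates above a set limit; inactive = most replicates below a set limit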;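 also: all wells also contain fluconazole at 8 µg/ml as a sub-toxic cotreatment; 0% = median of DMSO wells and 100% = median of geldanamycin control wells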
T cruzi repl: blocks replication of Trypanosoma cruzi; actives 1.4% (n = 300,000); T. cruzi beta-gal in NIH3T3, luminescence, 90 h; inhibition, % (test concentration not listed); AID 1885;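 active = mean inhibition across valid replicates above about 55%, limit read from the data; inconclusive = mean below that limit but half or more replicates reach it; inactive = mean below it, under half of replicates reach it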;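 also: signal also drops with host cell toxicity which is not excluded here; 0% = plate median of DMSO wells and 100% = zero luminescence signal; higher percent means less beta-gal luminescence so fewer parasites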
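Material: NIH/3T3 host cells with β-galactosidase reporter T. cruzi; Input: 5,000 host fibroblasts per well; Medium: DMEM, 2% fetal bovine serum; Compound: 50 nL DMSO compound solution per well; Schedule: 3 h host attachment, then at least 90 h co-culture; Detection: luminescent β-galactosidase signal after 60 min lysis.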
HSF1 inh: HSF1 inhibition; NIH3T3-HGL HSE-luciferase, MG132-induced, luminescence 8 h; active compounds read low; activity change, negative = inhibition, % at 7.5 µM (by protocol); actives 0.77% (n = 300,000); AID 2098;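 active = more than half of replicate wells show activity change below -50%, luminescence cut by over half; inconclusive = some wells, but at most half, below -50%; inactive = no replicate well below -50%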;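 also: luciferase reports HSF-1 transcriptional activity via heat shock element; 0% = median of DMSO wells and -100% = zero luminescence signal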
HIF act: HIF pathway transcriptional activation; U2OS HRE-luciferase reporter, luminescence; normalized: DMSO 0%, desferrioxamine 100%; activation, % at 7.5 µM (by protocol); actives 0.32% (n = 300,000); AID 1910;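 active = mean activation of at least 10% of the iron chelator positive control signal, with at least half of replicates also reaching 10%; inconclusive = mean and replicate majority disagree about reaching 10%; inactive = mean and most replicates under 10%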
HSF1 activator: increases HSF-1 driven luciferase reporter signal | NIH3T3-HGL HSF-1 luciferase reporter, MG132, 8 h; 100% = twice DMSO control signal | activation, % at 9 µM | actives 1.7% (n = 300,000);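 active = mean replicate activation of at least 50% with a set share of replicates each reaching 50%; inconclusive = only one of those two conditions met; inactive = mean below 50% and too few replicates reaching it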;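 also: 0% = median of the neutral control wells and 100% = twice that signal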
* hit, by the source's call; ? = inconclusive; · = no result shown. Compounds with a hit are over-represented: about 4.4% of the library has one in this group of screens.

SMILES	Calb FLC	T cruzi repl	HSF1 inh	HIF act	HSF1 activator
CCOc1ccc(NC(=O)C(C)NS(=O)(=O)c2ccc(NC(C)=O)cc2)cc1 (stereo not drawn)	-20	-10	-67*	1	-74
Cc1cc(NC(=O)c2ccc(C)c([N+](=O)[O-])c2)no1	7	-12	-33	1	-47
CC(=O)N/C(N)=N/c1nc2cc(C)ccc2o1	6	-7	18	1	45
CCOc1ccc(NC(=O)CN(C)C(=O)c2cccnc2Sc2ccc(Cl)cc2)cc1OCC	0	11	9	-2	7
CCOc1cc(/C=N/NC(=O)c2cccnc2)ccc1OCC(=O)N(C)C	-9	-16	2	0	12
CCCCOc1ccc(C(=O)N2CCCCCC2)cc1	?	4	2	1	4
CCOc1ccc(NC(=O)CC2S/C(=N/N=C3CCCCCC3)NC2=O)cc1 (stereo not drawn)	2	1	-5	0	8
COc1ccccc1NC(=S)N/N=C/c1ccc(O)cc1	3	-10	40	3	81*
COc1cccc(N2C(=O)CC(NNc3nc4ccccc4s3)C2=O)c1 (stereo not drawn)	-6	-9	39	0	69*
COc1ccc(Br)cc1/C=N/NC(=O)CN1CCCCC1	1	-7	3	-29	4
O=C(CN1C(=O)NC2(CCCC2)C1=O)OCCOc1ccc(Cl)cc1Cl	-4	-12	0	0	2
CC(=O)c1ccc(N2CCC(c3cc(-c4ccc(Cl)cc4)n[nH]3)CC2)c([N+](=O)[O-])c1	-6	74*	9	0	13
Cc1cc(C)cc(C(=O)NC(CC(N)=O)c2ccc(N3CCCCCC3)c([N+](=O)[O-])c2)c1 (stereo not drawn)	12	-9	-1	-2	8
CNc1ccc(OC)cc1-n1cnc(-c2ccc([N+](=O)[O-])cc2)c1	101*	-2	-3	-25	-2
O=C(Oc1c(Cl)cc(Cl)c2cccnc12)c1cccc([N+](=O)[O-])c1	104*	27	-34	0	-29
CCc1ccc(-c2cn3c(n2)SCC3)cc1	7	-1	20	2	51*
N#Cc1ccccc1NC(=O)c1ccccc1OCC(=O)Nc1ccc2c(c1)oc1ccccc12	-2	61*	11	·	44
Cc1ccc(NC(=O)Nn2cnnc2)cc1Cl	9	-14	6	0	3
O=C1CS/C(=N\C(=O)N2c3ccccc3Sc3ccccc32)N1	95*	3	-4	0	-2
COc1cccc(-c2nc(CCl)cs2)c1	23	61*	6	2	8
C/C(=N/Nc1ccc(C)cc1)C1(C)N(O)C(C)(C)C(c2ccco2)=[N+]1[O-] (stereo not drawn)	112*	-6	12	0	13
O=C(NC1CCCC1)C(c1ccncc1)N(C(=O)c1csnn1)c1cccc(F)c1 (stereo not drawn)	1	0	1	2	-3
O=C1C2CCCCN2C(=O)N1CCCN1CCN(c2ccc(F)cc2)CC1 (stereo not drawn)	1	8	12	0	57*
Cc1cccc(C(C(N)=O)c2ncc(C(F)(F)F)cc2Cl)c1 (stereo not drawn)	-6	3	-29	-1	-44
CCSc1nc2ccccc2n1C(=O)/C=C/c1ccc(OC)c(OC)c1	?	-20	33	1	82*
SMILES	Calb FLC	T cruzi repl	HSF1 inh	HIF act	HSF1 activator
Cc1ccc(OCC(O)Cn2c(=N)n(CCN3CCOCC3)c3ccccc32)cc1 (stereo not drawn)	3	1	-2	2	3
CN(C)c1ccc(CNc2ccc3c(c2)ncn3C(C)(C)C)cc1	3	38	-54*	-1	-62
COc1ccc2c(c1)c(C(=O)N/N=C/c1cccc(Br)c1)c(C)n2C	2	55*	9	0	18
O=C(CNC(=O)c1ccccc1Br)N/N=C/c1cc(Br)ccc1O	-4	46	-4	21*	12
Cc1cccc(C(C)C)c1NC(=O)COC(=O)c1cccc(S(=O)(=O)N2CCc3ccccc3C2)c1	3	-14	17	0	56*
O=C(CSc1nnc(-c2ccccc2)o1)NC1CC1	·	-2	0	1	10
CCOc1ccc(OCC(O)CNC2CCN(Cc3ccccc3)CC2)cc1 (stereo not drawn)	0	57*	1	0	4
COc1ccccc1CNC(=O)c1ccc(NS(=O)(=O)c2cccs2)cc1	8	-2	15	1	64*
COC(=O)c1c(NC(=O)Cn2cnc([N+](=O)[O-])n2)sc2c1CCC(C)C2 (stereo not drawn)	-1	58*	7	0	29
Cc1c(CCOC(=O)CC23CC4CC(CC(C4)C2)C3)sc[n+]1Cc1ccccc1	100*	40	-8	0	15
O=C(NCc1ccccc1)NC(O)C(Cl)(Cl)Cl (stereo not drawn)	-7	-5	0	0	5
CCCC(=O)NC(c1cccs1)c1cc([N+](=O)[O-])c2cccnc2c1O (stereo not drawn)	40	4	7	-33	22
CNC(=O)COc1ccc(C=O)cc1OC	3	-1	3	0	10
CC(C)(C)c1ccc(OCCn2nc(C(=O)O)c3ccccc3c2=O)cc1	-1	-21	4	0	9
Oc1c(C(c2ccccn2)N2CCC(Cc3ccccc3)CC2)cc(Cl)c2cccnc12 (stereo not drawn)	105*	17	-25	1	-30
COc1ccc(OC)c(/C=C/C(=O)N2CCCc3ccccc32)c1	-33	12	11	0	5
Cc1ccc(C)c(N(C(=O)c2ccco2)C(C(=O)NC2CCCC2)c2ccco2)c1 (stereo not drawn)	-7	2	4	-16	5
CC(=O)N1CCC2(CC1)CC(=O)c1cc(OCC(=O)N3CCOCC3)ccc1O2	-11	-10	-4	0	-7
COc1cc(SC)ccc1C(=O)NCC1CCCO1 (stereo not drawn)	5	-5	-74*	0	-80
CC(C)(C)C(=O)Nc1nnc(SCC(=O)NC2CCCC2)s1	14	-15	-12	-12	-7
Cc1nn(Cc2ccc(Cl)cc2Cl)c(C)c1NC(=O)c1nn(C)cc1Cl	-7	-19	4	1	-19
Cc1cc(C)cc(NC(=S)Nc2ccccn2)c1	-19	-1	12	2	-4
COc1ccc(C2CCCN2C(=S)Nc2cccc(Cl)c2C)cc1OC (stereo not drawn)	-1	3	-1	0	0
O=C(Cn1nnc(-c2ccccc2)n1)N/N=C/c1cc([N+](=O)[O-])ccc1O	-3	-18	-28	0	-31
CCN(CC)S(=O)(=O)c1ccc(C(=O)Nn2cnnc2)cc1	3	-5	-5	0	-13
O=C(CCC(=O)N1CCN(c2ccc(O)cc2)CC1)c1ccc(Br)cc1	?	39	40	0	91*
Cc1onc(-c2c(F)cccc2Cl)c1C(=O)O/N=C(\N)c1ccc([N+](=O)[O-])o1	20	60*	13	1	32
CN(C)CC(=O)N1c2ccccc2CCc2ccc(NC(=O)c3ccc(N)cc3)cc21	-14	18	5	0	5

Assay outcomes: PubChem, Broad Institute
